The structures appear in SMILES notation.

Experiment [1] addresses Coagulation factor X (Bos taurus) (UniProt P00743). Description: Inhibition of bovine F10a at 125 uM.
Experiment [2] is filed under the species Homo sapiens. Kind of experiment: Selectivity index, IC50 for human plasmin/IC50 for human uPA.
Experiment [3] can be described thus: Selectivity index, IC50 for bovine trypsin/IC50 for human uPA.
In experiment [4] the target is Thrombin and urokinase-type plasminogen activator (Homo sapiens) (UniProt P00734+P00749). Kind of experiment: Selectivity index, IC50 for human thrombin/IC50 for human uPA. The format is protein assay.
Experiment [5] in a line: Inhibition of bovine trypsin. On the set-up: species or system Bos taurus. An outline of the steps:
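Bovine trypsin, approx. 5 mU, is preincubated with inhibitor for 15 min at 37 °C. BAPNA substrate is then added at 425 µM (Km 1 mM) in Tris pH 8.2. The pNA release rate is read at 405 nm, duplicate wells, and IC50 comes from a four-parameter logistic fit.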

For experiment [6], the species on record is Homo sapiens. Description: Selectivity index, IC50 for recombinant tPA/IC50 for human uPA.
The target in experiment [7] is Plasminogen (Homo sapiens, UniProt P00747). Description: Inhibition of human plasmin. In short, it runs like this:
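Plasmin from human plasma, approx. 5 mU, in Tris pH 7.4, with a 15-min 37 °C inhibitor preincubation. […] Initial rate is read at 405 nm, in duplicate, and IC50 is obtained by four-parameter logistic fitting.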

Experiment [8] deals with T1, Urokinase-type plasminogen activator (Homo sapiens, UniProt P00749). Description: Inhibition of human uPA.
Experiment [9] addresses T1, Urokinase-type plasminogen activator. Kind of experiment: Inhibition of mouse uPA. The settings on record: target entry is the homologue from another species.
Experiment [10] addresses Prothrombin (Homo sapiens, UniProt P00734). Kind of experiment: Inhibition of human thrombin. An outline of the steps: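 Thrombin from human plasma, approx. 5 mU, in Tris pH 8.3, with a 15-min 37 °C inhibitor preincubation. […] Initial rate is read at 405 nm, duplicates, and IC50 is obtained by four-parameter logistic fitting.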
Experiment [11] concerns the target Tissue-type plasminogen activator (Homo sapiens, UniProt P00750). Description: Inhibition of recombinant tPA. In short, it runs like this:
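Recombinant tPA, approx. 5 mU, in Tris pH 8.3, is preincubated with inhibitor for 15 min at 37 °C. S-2288 is then added at 1.25 mM (Km 1 mM). Absorbance change is read at 405 nm, in duplicate, and IC50 comes from a four-parameter logistic fit.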

Experiment [12] deals with T2, Coagulation factor X (Bos taurus, UniProt P00743). Kind of experiment: (§1) Inhibition of bovine F10a at 250 uM.
T2 sequence (P00743 41-180 limits assumed): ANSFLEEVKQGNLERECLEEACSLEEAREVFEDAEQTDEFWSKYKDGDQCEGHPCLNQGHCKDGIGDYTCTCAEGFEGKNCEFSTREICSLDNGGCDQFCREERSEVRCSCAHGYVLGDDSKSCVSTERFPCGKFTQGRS
T2 sequence (P00743 234-492 limits assumed): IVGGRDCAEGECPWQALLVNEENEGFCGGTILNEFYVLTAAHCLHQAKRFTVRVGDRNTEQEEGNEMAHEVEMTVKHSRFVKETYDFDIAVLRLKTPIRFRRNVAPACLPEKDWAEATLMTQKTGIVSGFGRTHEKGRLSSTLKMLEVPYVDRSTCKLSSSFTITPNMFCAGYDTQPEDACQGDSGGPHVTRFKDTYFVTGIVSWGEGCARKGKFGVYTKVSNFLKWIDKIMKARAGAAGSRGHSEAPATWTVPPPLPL
The nature of experiment [13]: Selectivity for mouse uPA over plasmin.
A short description of experiment [14]: Selectivity for mouse uPA over tPA.
The target in experiment [15] is Coagulation factor X (Bos taurus) (UniProt P00743). The description is as §1.
Chain of Coagulation factor X (Bos taurus) (P00743 41-180 limits assumed): as the sequence (P00743 41-180 limits assumed) above
Chain of Coagulation factor X (Bos taurus) (P00743 234-492 limits assumed): as the sequence (P00743 234-492 limits assumed) above
Experiment [16] is described as follows: Selectivity index, IC50 for bovine F10a/IC50 for human uPA.
The target of experiment [17] is T2, Coagulation factor X. Description: Inhibition of bovine F10a.

Chain of Tissue-type plasminogen activator (P00750 whole entry): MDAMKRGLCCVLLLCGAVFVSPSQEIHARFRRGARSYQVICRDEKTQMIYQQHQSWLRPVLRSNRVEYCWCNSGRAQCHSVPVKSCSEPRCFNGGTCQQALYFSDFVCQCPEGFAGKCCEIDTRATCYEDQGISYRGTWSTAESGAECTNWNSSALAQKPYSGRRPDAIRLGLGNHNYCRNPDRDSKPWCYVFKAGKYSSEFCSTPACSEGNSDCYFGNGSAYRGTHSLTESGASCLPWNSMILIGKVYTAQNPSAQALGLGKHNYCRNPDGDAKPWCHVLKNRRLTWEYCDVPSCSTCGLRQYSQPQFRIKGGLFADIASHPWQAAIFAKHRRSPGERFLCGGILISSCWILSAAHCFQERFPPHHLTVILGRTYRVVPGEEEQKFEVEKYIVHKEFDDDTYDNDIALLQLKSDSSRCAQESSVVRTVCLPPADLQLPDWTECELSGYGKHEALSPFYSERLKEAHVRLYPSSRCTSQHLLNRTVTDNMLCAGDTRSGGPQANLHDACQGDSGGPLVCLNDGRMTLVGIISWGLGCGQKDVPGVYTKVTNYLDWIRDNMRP
Chain of Plasminogen (P00747 97-580 limits assumed): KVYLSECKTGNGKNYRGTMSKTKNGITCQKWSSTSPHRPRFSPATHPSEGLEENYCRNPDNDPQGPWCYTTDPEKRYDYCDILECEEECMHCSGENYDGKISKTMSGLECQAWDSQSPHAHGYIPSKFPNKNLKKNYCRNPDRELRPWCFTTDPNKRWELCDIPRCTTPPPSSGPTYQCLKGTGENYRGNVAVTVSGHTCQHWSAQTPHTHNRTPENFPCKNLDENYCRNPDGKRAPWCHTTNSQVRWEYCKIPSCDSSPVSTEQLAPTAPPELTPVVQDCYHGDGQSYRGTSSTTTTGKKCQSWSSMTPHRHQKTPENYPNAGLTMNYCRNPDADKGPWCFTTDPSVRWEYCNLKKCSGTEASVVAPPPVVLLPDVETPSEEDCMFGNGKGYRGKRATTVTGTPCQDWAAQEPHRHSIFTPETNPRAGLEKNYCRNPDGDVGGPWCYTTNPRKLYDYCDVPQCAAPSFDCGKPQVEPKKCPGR
Chain of Plasminogen (P00747 581-810 limits assumed): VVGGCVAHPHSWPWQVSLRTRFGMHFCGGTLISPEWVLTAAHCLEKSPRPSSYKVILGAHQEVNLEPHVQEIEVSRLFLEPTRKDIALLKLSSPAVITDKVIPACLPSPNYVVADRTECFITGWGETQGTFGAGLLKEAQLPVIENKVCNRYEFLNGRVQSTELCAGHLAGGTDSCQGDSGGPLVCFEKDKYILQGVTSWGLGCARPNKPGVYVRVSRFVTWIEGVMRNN

Broadly, the inhibition is the percentage by which the read-out fell short of the control. As a reminder, the IC50 is the concentration needed to halve the response being measured. In turn, `C[C@H](NC(=O)[C@@H](CO)NC(=O)OCc1ccccc1)C(=O)NC(Cc1ccc(NC(=N)N)cc1)P(=O)(Oc1ccccc1)Oc1ccccc1` (some centres not stated) returned an inhibition in [1] of 43%. Further, the Selectivity index stood at 470 in experiment [2], 70 in experiment [3], 4700 in experiment [4] and 1000 in experiment [6]. This compound also yielded a concentration for half-maximal inhibition (IC50) in experiment [5] of 300 nM.

With `CC(=O)Nc1ccc(OP(=O)(Oc2ccc(NC(C)=O)cc2)C(Cc2ccc(N=C(N)N)cc2)NC(=O)[C@H](C)NC(=O)[C@@H](CO)NC(=O)OCc2ccccc2)cc1` (some centres not stated), the IC50 was determined as 900 nM in experiment [7]; 6.7 nM in [8]; 410 nM in [9]; 1500 nM in experiment [10]; 6400 nM in experiment [11].

In the case of `C[C@H](NC(=O)[C@@H](CO)NC(=O)c1cccs1)C(=O)NC(Cc1ccc(N=C(N)N)cc1)P(=O)(Oc1ccccc1)Oc1ccccc1` (some centres not stated), the IC50 in experiment [7] stood at 10000 nM; in [8], 6.9 nM; in experiment [10], 35000 nM; in experiment [12] it was 250000 nM; in experiment [11], 13000 nM.

In the case of `CC(=O)Nc1ccc(OP(=O)(Oc2ccc(NC(C)=O)cc2)C(Cc2ccc(NC(=N)N)cc2)NC(=O)[C@H](C)NC(=O)[C@@H](CO)NC(=O)OCc2ccccc2)cc1` (some centres not stated), the Selectivity index stood at 130 in [2], 30 in [3], 200 in experiment [4] and 1000 in experiment [6]. Besides, the Selectivity ratio in experiment [13] and in experiment [14] was 5 throughout. Half-maximal inhibition in experiment [5] (IC50) was put at 200 nM. This compound also gave an inhibition in [15] of 58%.

With `C[C@H](NC(=O)[C@@H](CO)NS(=O)(=O)c1ccc(Br)cc1)C(=O)NC(Cc1ccc(NC(=N)N)cc1)P(=O)(Oc1ccccc1)Oc1ccccc1` (some centres not stated), the IC50 turned out to be 900 nM in experiment [7]; 6.6 nM in experiment [8]; 2980 nM in [10]; 240 nM in experiment [5]; 58000 nM in [17]; 3700 nM in experiment [11]. Moreover, the Selectivity index in experiment [2] stood at 136; in [3], 36; in [4], 451; in experiment [16], 9000; in [6], 560.

`COc1ccc(S(=O)(=O)N[C@H](CO)C(=O)N[C@@H](C)C(=O)NC(Cc2ccc(NC(=N)N)cc2)P(=O)(Oc2ccccc2)Oc2ccccc2)cc1` (some centres not stated): the IC50 in experiment [7] came to 1700 nM; in [8], 5.8 nM; in experiment [10], 1670 nM; in experiment [5], 360 nM; in experiment [17] it was 100000 nM; in experiment [11] it was 4300 nM. The Selectivity index in experiment [2] came out at 293; in experiment [3], 60; in [4] it was 288; in experiment [16], 19000; in experiment [6] it was 740.

On to `C[C@H](NC(=O)[C@@H](CO)NS(=O)(=O)Cc1ccccc1)C(=O)NC(Cc1ccc(NC(=N)N)cc1)P(=O)(Oc1ccccc1)Oc1ccccc1` (some centres not stated), for which the IC50 is 37 nM in [7]; 3.5 nM in experiment [8]; 770 nM in [10]; 310 nM in experiment [5]; 33000 nM in experiment [17]; 280 nM in experiment [11]. Moreover, the Selectivity index in experiment [2] was determined as 11; in experiment [3] it was 90; in [4], 220; in [16], 9400; in [6], 80.

Values taken from ChEMBL document CHEMBL1149362, “Diphenyl phosphonate inhibitors for the urokinase-type plasminogen activator: optimization of the P4 position” (J Med Chem, 2006).
